An excerpt weighted towards active compounds, which were near 3.5% of everything screened.
rRNA inh HTS – reduced GFP signal of wild-type E. coli, primary screen, bacterial rRNA inhibitor project, GFP/RFP fluorescence, OD600, single point; E. coli WT GFP vs humanized-ribosome RFP mutants, 24 h; hits give low values; DMSO median 0, no signal -100; GFP signal change (wild-type ribosome), % (no concentration beside the values); 350,000 tested, 1.6% active; AID 720706, 2013;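 active = significant combined selectivity score with lowered wild-type GFP, culture density cut under 30%, mutant RFP and density less affected; inactive = any of these conditions unmet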
PglD inh – C. jejuni PglD acetyltransferase inhibitors, primary screen, biochemical, DTNB colorimetric, single point; 360,000 tested, 0.098% active; inhibition, % at 12.5 µM; purified PglD enzyme, DTNB colorimetric CoA detection; in the data active = inhibition above about 16%, passing the limit was not always enough; inconclusive = no clear call, values can overlap the other calls
PGC1a acetyl inh – inhibitors of PGC1a acetylation signal, primary screen, cell-based, U2OS, AlphaScreen, inhibitor mode | AlphaScreen anti-acetyl-lysine; with virally co-expressed GCN5 acetyltransferase | inhibition, % at 15.6 µM | 350,000 tested, 0.17% active | AID 651687, 2012;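 active = every replicate shows inhibition of at least 40%; inconclusive = mean inhibition at least 40% but some replicate below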
DENV2 CPE rescue – inhibitors of DENV2 cytopathic effect, primary screen, cell-based, plate reader, single concentration; DENV2-infected cells, cytopathic effect rescue; CPE inhibition, % at 9.99 µM; 350,000 tested, 1.7% active; in the data active = CPE inhibition above about 20%, passing the limit was not always enough; inconclusive = no clear call, values can overlap the other calls; tested in BHK-21 cells
FN deposit inh – inhibitors of fibronectin matrix deposition, primary screen, AH1F cells, Alexa488-fibronectin fluorescence, plate reader; AH1F fibroblasts, overnight; inhibition, % at 12.6 µM; 350,000 tested, 0.086% active;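 active = mean inhibition across replicates of 30% or more, regardless of how many single replicates reach that level; inconclusive = mean under 30% yet at least half of replicates reach 30%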
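Material: AH1F fibroblasts assembling fluorescent fibronectin matrix; amount: 10000 AH1F cells/well; medium: DMEM, 2% serum; reagent: Alexa488-fibronectin, 24 nM final in well; dosing: single compound dose, delivered by pin transfer; incubation: 1 h adhesion, overnight exposure; detection: fluorescence after three HBSS washes, excitation 485 nm, emission 525 nm; measure: fibronectin deposition inhibition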
HIV Env fusion – inhibitors of HIV-1 Env-driven cell-cell fusion, primary screen, HeLa-JRFL effector, CEM21 target cells, luciferase; inhibition, % at 12.3 µM; 360,000 tested, 1.1% active; AID 651610, 2012;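 active = mean replicate inhibition score of at least 50 and every replicate individually at or above 50; inconclusive = only one of the two criteria met; inactive = mean below 50 and not all replicates reaching 50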
Hits are given with their value; – = inactive; ? = inconclusive; · = no result given; + = active, no number; ! = not confirmed by another sample; [ ] = dose if it differs, or a comment.

SMILES | rRNA inh HTS | PglD inh | PGC1a acetyl inh | DENV2 CPE rescue | FN deposit inh | HIV Env fusion
CC(C)Oc1ccc(C(CC(=O)O)NC(=O)Cc2ccc(Cl)cc2)cc1 (stereo not drawn) | – | – | – | – | – | –
O=C(NCCc1ccc(Cl)cc1Cl)c1ccc2nc[nH]c2c1 | – | – | – | – | – | –
CO[C@@H]1CN(C)C(=O)c2cc(NC(C)=O)ccc2OC[C@H](C)N(CC2CC2)C[C@@H]1C | – | – | – | – | – | ·
COc1ccc(-c2oc3ncnc(NCCCN4CCOCC4)c3c2-c2ccc(OC)cc2)cc1 | · | – | – | · | + | ?
C[C@@H]1CN([C@H](C)CO)C(=O)CCCn2nncc2CO[C@@H]1CN(C)Cc1ccc(C(F)(F)F)cc1 | – | – | – | – | – | –
CC(C)NC(=O)Nc1ccc2c(c1)CC(=O)N([C@H](C)CO)C[C@@H](C)[C@@H](CN(C)S(=O)(=O)c1ccc(Cl)cc1)O2 | – | – | – | – | – | ·
COc1ccccc1CN1C[C@H](C)[C@@H](OC)CN(C)C(=O)c2cc(NC(C)=O)ccc2OC[C@@H]1C | – | – | – | – | – | –
CC(=O)Nc1ccc(C(=O)Nc2cc(C(F)(F)F)ccc2-n2cnc3ccccc32)cc1 | · | · | · | · | – | –
O=C(Nc1ccc2c(c1)[C@H]1C[C@H](CC(=O)N3CCc4ccccc4C3)O[C@@H](CO)[C@H]1O2)C1CCC1 | – | – | – | – | – | –
COc1ccc(NC(=O)Nc2ccc3c(c2)CC(=O)N([C@@H](C)CO)C[C@@H](C)[C@H](CN(C)Cc2ccc(C(F)(F)F)cc2)O3)cc1 | – | – | – | – | · | 61[16.7 µM]
COc1ccc(NC(=O)N(C)C[C@@H]2Oc3ncc(C#C[C@H](C)O)cc3C(=O)N([C@@H](C)CO)C[C@H]2C)cc1 | – | – | – | – | · | –
CN(C)C(=O)c1cccc(-c2ccccc2[C@@H]2[C@@H](CO)N(C(=O)C3CC3)[C@H]2C#N)c1 | – | · | – | – | – | ·
COc1ccccc1S(=O)(=O)N1CC[C@@H]2[C@@H](CO)N(C)c3ccc(-c4ccccc4)cc3[C@@H]21 | – | – | – | – | – | ·
COc1ccc(Cn2cc(CN3CCc4onc(-c5ccccc5OC)c4C3=O)nn2)cc1 | – | · | · | – | – | –
COc1ccc(CN(C)C[C@@H]2Oc3ccc(NS(=O)(=O)c4cn(C)cn4)cc3C(=O)N([C@H](C)CO)C[C@@H]2C)cc1 | – | – | – | – | · | ·
CCN(c1ccccc1)S(=O)(=O)c1cccc(C(=O)NCC(c2ccc(F)cc2)N2CCOCC2)c1 (stereo not drawn) | -25 | – | – | – | – | –
CO[C@H]1CN(C)C(=O)c2ccc(NC(=O)Nc3cccc(F)c3)cc2OC[C@H](C)NC[C@H]1C | – | – | – | – | – | 75.5[16.7 µM]
COCCn1c(SCC(=O)Nc2ccc(Cl)c(S(=O)(=O)N(C)C)c2)nc2ccccc21 | · | – | – | · | – | 60.2
O=C(Nc1ccc2ccccc2c1)C(C1CC1)n1c(=O)c(-c2cc3ccccc3[nH]2)nc2ccccc21 (stereo not drawn) | – | · | · | 47 | – | –
O=C(CSc1cccc2cccnc12)N/N=C/c1ccc(O)cc1 | -14.5 | – | – | – | – | –
O=C(Nc1cccc(Cl)c1)N1C[C@@H]2[C@H](c3ccccc31)[C@H](CO)N2C(=O)c1cccnc1 | -20 | – | – | · | · | ·
COc1ccc(-c2nc(NCCCN(C)C)c3ccccc3n2)cc1 | – | – | – | 30 | – | –
CSc1ccccc1NC(=O)CN(C)CC(=O)Nc1ccc(S(=O)(=O)N2CCCC2)cc1 | – | – | – | – | · | –
COc1ccc(C(=O)N2CCN(c3ccc([N+](=O)[O-])c(NCCc4ccc(OC)c(OC)c4)c3)CC2)cc1 | · | – | – | · | – | 76.8
CC(C)(C)c1ccc(NC(=O)NC2CCCc3ccccc32)cc1 (stereo not drawn) | – | – | – | 39 | – | –
SMILES | rRNA inh HTS | PglD inh | PGC1a acetyl inh | DENV2 CPE rescue | FN deposit inh | HIV Env fusion
COc1ccc2cc(CO)c(Cl)nc2c1 | – | – | – | – | – | –
COc1ccc(S(=O)(=O)N(C)C[C@@H]2Oc3ncc(/C=C/c4ccccc4)cc3C(=O)N([C@H](C)CO)C[C@@H]2C)cc1 | – | – | – | ? | – | 55.1![16.7 µM]
CCCCC1=CC2=CC(=O)C(C)(OC(=O)CC)C(=O)C2=CN1c1cccc(C#N)c1 (stereo not drawn) | – | – | – | 26 | – | –
C[C@@H]1CN([C@@H](C)CO)C(=O)c2cc(NS(=O)(=O)c3cccs3)ccc2O[C@@H](C)CCCCO[C@H]1CN(C)S(=O)(=O)c1cn(C)cn1 | – | – | – | 31 | · | –
CCn1c(/C=C/Nc2ccccc2)[n+](CC)c2ccc(Cl)cc21 | · | · | · | · | – | –
O=C(C[C@@H]1C[C@H]2c3cc(NC(=O)c4ccc5c(c4)OCO5)ccc3O[C@H]2[C@@H](CO)O1)NCC1CC1 | – | – | – | 27 | – | –
O=C(C[C@@H]1CC[C@H]2[C@@H](COC[C@@H](O)CN2CC2CCOCC2)O1)NCc1ccc(Cl)cc1 | – | – | – | – | – | –
COC(=O)C[C@@H]1C[C@H]2c3cc(NC(=O)CC4CC4)ccc3O[C@H]2[C@@H](CO)O1 | – | – | – | 24! | – | ·
COCCN(C(=O)COC(=O)C12CC3CC(CC(Cl)(C3)C1)C2)c1c(N)n(Cc2ccccc2)c(=O)[nH]c1=O | – | – | – | – | – | 67.9
CC(C)CNC(=O)c1ccccc1SCC(=O)NC12CC3CC(CC(C3)C1)C2 | · | · | · | · | – | 64.0
C[C@H](CO)N1C[C@H](C)[C@@H](CN(C)S(=O)(=O)c2cccs2)Oc2c(NC(=O)Nc3ccc(F)cc3)cccc2C1=O | – | – | – | – | – | –
CCn1cc(/C=C(\NC(=O)c2ccccc2OC)C(=O)NCCN2CCOCC2)c2ccccc21 | – | – | · | 22 | – | –
Cc1cc(Cl)ccc1OCCCC(=O)Nc1cc(S(=O)(=O)N2CCOCC2)ccc1N1CCOCC1 | – | – | – | – | – | 114
CCC(=O)N1CC(=O)N2[C@H](C1)[C@H](c1ccc(-c3ccc(C(=O)N(C)C)cc3)cc1)[C@@H]2CO | – | · | – | – | · | ·
Cc1c(C(=O)OCC(=O)N(C)c2ccccc2)oc2ccccc12 | -28 | – | · | – | – | –
COc1ccc(CNC(=O)c2c(C)oc3c2C(=O)c2ccccc2C3=O)cc1 | – | – | – | – | – | 63.7
Cc1noc(C)c1S(=O)(=O)N(C)C[C@@H]1Oc2ccc(NC(=O)NC3CCCCC3)cc2CC(=O)N([C@@H](C)CO)C[C@@H]1C | – | – | – | – | – | 62[16.7 µM]
CCN1/C(=C/c2ccc3cc(C)cc(C)c3[n+]2CC)Sc2cc(C)ccc21 | – | – | · | – | – | –
C[C@@H]1CN([C@@H](C)CO)C(=O)Cc2cc(NC(=O)Nc3ccc(F)cc3)ccc2O[C@H]1CN(C)C(=O)Nc1cccc2ccccc12 | – | – | – | – | · | –

Assay outcomes (PubChem)
